Results: ChEMBL document CHEMBL1268917, “Synthesis and biological evaluation of radio-iodinated benzimidazoles as SPECT imaging agents for NR2B subtype of NMDA receptor” (Bioorg Med Chem, 2010)

How the values were obtained:
Format in all cases: ADME, organism-based
[1] = system: Liver; assay: Biodistribution in ddY mouse liver assessed per gram of tissue at 14.8 kBq, iv after 360 mins; details: in vivo, 6 h
Outline: (§1)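 Killed at set times after injection; organs and blood removed, weighed, gamma counted. Data as % injected dose per gram tissue, mean SD, n = 5–6.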

[2] = system: Kidney; assay: Biodistribution in ddY mouse kidney assessed per gram of tissue at 14.8 kBq, iv after 360 mins; details: in vivo, 6 h; outline: as §1
[3] = system: Intestine; assay: Biodistribution in ddY mouse intestine assessed per gram of tissue at 14.8 kBq, iv after 360 mins; details: in vivo, 6 h; outline: as §1
[4] = system: Stomach; assay: Biodistribution in ddY mouse stomach assessed per gram of tissue at 14.8 kBq, iv after 360 mins; details: in vivo, 6 h
Outline: (§2)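 Radioiodinated tracer (14.8 kBq) injected via tail vein into male ddY mice (6 weeks, 30–35 g). Organs removed at set times after injection, weighed and gamma-counted; uptake expressed as % injected dose per gram tissue, mean ± SD, n = 5–6.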

[5] = system: Spleen; assay: Biodistribution in ddY mouse spleen assessed per gram of tissue at 14.8 kBq, iv after 360 mins; details: in vivo, 6 h; outline: as §2
[6] = system: Pancreas; assay: Biodistribution in ddY mouse pancreas assessed per gram of tissue at 14.8 kBq, iv after 360 mins; details: in vivo, 6 h; outline: as §2
[7] = system: Heart; assay: Biodistribution in ddY mouse heart assessed per gram of tissue at 14.8 kBq, iv after 360 mins; details: in vivo, 6 h; outline: as §1
[8] = system: Lung; assay: Biodistribution in ddY mouse lung assessed per gram of tissue at 14.8 kBq, iv after 360 mins; details: in vivo, 6 h; outline: as §2
[9] = system: Brain; assay: Biodistribution in ddY mouse brain assessed per gram of tissue at 14.8 kBq, iv after 360 mins; details: in vivo, 6 h; outline: as §1
[10] = system: Liver; assay: Biodistribution in ddY mouse liver assessed per gram of tissue at 14.8 kBq, iv after 180 mins; details: in vivo, 3 h; outline: as §1
[11] = system: Kidney; assay: Biodistribution in ddY mouse kidney assessed per gram of tissue at 14.8 kBq, iv after 180 mins; details: in vivo, 3 h; outline: as §1
[12] = system: Intestine; assay: Biodistribution in ddY mouse intestine assessed per gram of tissue at 14.8 kBq, iv after 180 mins; details: in vivo, 3 h; outline: as §1
[13] = system: Stomach; assay: Biodistribution in ddY mouse stomach assessed per gram of tissue at 14.8 kBq, iv after 180 mins; details: in vivo, 3 h; outline: as §2
[14] = system: Spleen; assay: Biodistribution in ddY mouse spleen assessed per gram of tissue at 14.8 kBq, iv after 180 mins; details: in vivo, 3 h; outline: as §2
[15] = system: Pancreas; assay: Biodistribution in ddY mouse pancreas assessed per gram of tissue at 14.8 kBq, iv after 180 mins; details: in vivo, 3 h; outline: as §2
[16] = system: Heart; assay: Biodistribution in ddY mouse heart assessed per gram of tissue at 14.8 kBq, iv after 180 mins; details: in vivo, 3 h; outline: as §1
[17] = system: Lung; assay: Biodistribution in ddY mouse lung assessed per gram of tissue at 14.8 kBq, iv after 180 mins; details: in vivo, 3 h; outline: as §2
[18] = system: Brain; assay: Biodistribution in ddY mouse brain assessed per gram of tissue at 14.8 kBq, iv after 180 mins; details: in vivo, 3 h; outline: as §1
[19] = system: Blood; assay: Biodistribution in ddY mouse blood assessed per gram of tissue at 14.8 kBq, iv after 360 mins; details: in vivo, 6 h; outline: as §1
[20] = system: Blood; assay: Biodistribution in ddY mouse blood assessed per gram of tissue at 14.8 kBq, iv after 0.5 mins; details: in vivo; outline: as §1
[21] = system: Liver; assay: Biodistribution in ddY mouse liver assessed per gram of tissue at 14.8 kBq, iv after 0.5 mins; details: in vivo; outline: as §1
[22] = system: Kidney; assay: Biodistribution in ddY mouse kidney assessed per gram of tissue at 14.8 kBq, iv after 0.5 mins; details: in vivo; outline: as §1
[23] = system: Intestine; assay: Biodistribution in ddY mouse intestine assessed per gram of tissue at 14.8 kBq, iv after 0.5 mins; details: in vivo; outline: as §1
[24] = system: Stomach; assay: Biodistribution in ddY mouse stomach assessed per gram of tissue at 14.8 kBq, iv after 0.5 mins; details: in vivo; outline: as §2
[25] = system: Spleen; assay: Biodistribution in ddY mouse spleen assessed per gram of tissue at 14.8 kBq, iv after 0.5 mins; details: in vivo; outline: as §2
[26] = system: Pancreas; assay: Biodistribution in ddY mouse pancreas assessed per gram of tissue at 14.8 kBq, iv after 0.5 mins; details: in vivo; outline: as §2
[27] = system: Heart; assay: Biodistribution in ddY mouse heart assessed per gram of tissue at 14.8 kBq, iv after 0.5 mins; details: in vivo; outline: as §1
[28] = system: Lung; assay: Biodistribution in ddY mouse lung assessed per gram of tissue at 14.8 kBq, iv after 0.5 mins; details: in vivo; outline: as §2
[29] = system: Brain; assay: Biodistribution in ddY mouse brain assessed per gram of tissue at 14.8 kBq, iv after 0.5 mins; details: in vivo; outline: as §1
[30] = system: Blood; assay: Biodistribution in ddY mouse blood assessed per gram of tissue at 14.8 kBq, iv after 5 mins; details: in vivo; outline: as §1
[31] = system: Liver; assay: Biodistribution in ddY mouse liver assessed per gram of tissue at 14.8 kBq, iv after 5 mins; details: in vivo; outline: as §1
[32] = system: Kidney; assay: Biodistribution in ddY mouse kidney assessed per gram of tissue at 14.8 kBq, iv after 5 mins; details: in vivo; outline: as §1
[33] = system: Intestine; assay: Biodistribution in ddY mouse intestine assessed per gram of tissue at 14.8 kBq, iv after 5 mins; details: in vivo; outline: as §1
[34] = system: Stomach; assay: Biodistribution in ddY mouse stomach assessed per gram of tissue at 14.8 kBq, iv after 5 mins; details: in vivo; outline: as §2
[35] = system: Spleen; assay: Biodistribution in ddY mouse spleen assessed per gram of tissue at 14.8 kBq, iv after 5 mins; details: in vivo; outline: as §2
[36] = system: Pancreas; assay: Biodistribution in ddY mouse pancreas assessed per gram of tissue at 14.8 kBq, iv after 5 mins; details: in vivo; outline: as §2
[37] = system: Heart; assay: Biodistribution in ddY mouse heart assessed per gram of tissue at 14.8 kBq, iv after 5 mins; details: in vivo; outline: as §1
[38] = system: Lung; assay: Biodistribution in ddY mouse lung assessed per gram of tissue at 14.8 kBq, iv after 5 mins; details: in vivo; outline: as §2
[39] = system: Brain; assay: Biodistribution in ddY mouse brain assessed per gram of tissue at 14.8 kBq, iv after 5 mins; details: in vivo; outline: as §1
[40] = system: Blood; assay: Biodistribution in ddY mouse blood assessed per gram of tissue at 14.8 kBq, iv after 30 mins; details: in vivo, 0.5 h; outline: as §1
[41] = system: Liver; assay: Biodistribution in ddY mouse liver assessed per gram of tissue at 14.8 kBq, iv after 30 mins; details: in vivo, 0.5 h; outline: as §1
[42] = system: Kidney; assay: Biodistribution in ddY mouse kidney assessed per gram of tissue at 14.8 kBq, iv after 30 mins; details: in vivo, 0.5 h; outline: as §1
[43] = system: Intestine; assay: Biodistribution in ddY mouse intestine assessed per gram of tissue at 14.8 kBq, iv after 30 mins; details: in vivo, 0.5 h; outline: as §1
[44] = system: Stomach; assay: Biodistribution in ddY mouse stomach assessed per gram of tissue at 14.8 kBq, iv after 30 mins; details: in vivo, 0.5 h; outline: as §2
[45] = system: Spleen; assay: Biodistribution in ddY mouse spleen assessed per gram of tissue at 14.8 kBq, iv after 30 mins; details: in vivo, 0.5 h; outline: as §2
[46] = system: Pancreas; assay: Biodistribution in ddY mouse pancreas assessed per gram of tissue at 14.8 kBq, iv after 30 mins; details: in vivo, 0.5 h; outline: as §2
[47] = system: Heart; assay: Biodistribution in ddY mouse heart assessed per gram of tissue at 14.8 kBq, iv after 30 mins; details: in vivo, 0.5 h; outline: as §1
[48] = system: Lung; assay: Biodistribution in ddY mouse lung assessed per gram of tissue at 14.8 kBq, iv after 30 mins; details: in vivo, 0.5 h; outline: as §2
[49] = system: Brain; assay: Biodistribution in ddY mouse brain assessed per gram of tissue at 14.8 kBq, iv after 30 mins; details: in vivo, 0.5 h; outline: as §1
[50] = system: Blood; assay: Biodistribution in ddY mouse blood assessed per gram of tissue at 14.8 kBq, iv after 60 mins; details: in vivo, 1 h; outline: as §1
[51] = system: Liver; assay: Biodistribution in ddY mouse liver assessed per gram of tissue at 14.8 kBq, iv after 60 mins; details: in vivo, 1 h; outline: as §2
[52] = system: Kidney; assay: Biodistribution in ddY mouse kidney assessed per gram of tissue at 14.8 kBq, iv after 60 mins; details: in vivo, 1 h; outline: as §1
[53] = system: Intestine; assay: Biodistribution in ddY mouse intestine assessed per gram of tissue at 14.8 kBq, iv after 60 mins; details: in vivo, 1 h; outline: as §1
[54] = system: Stomach; assay: Biodistribution in ddY mouse stomach assessed per gram of tissue at 14.8 kBq, iv after 60 mins; details: in vivo, 1 h; outline: as §2
[55] = system: Spleen; assay: Biodistribution in ddY mouse spleen assessed per gram of tissue at 14.8 kBq, iv after 60 mins; details: in vivo, 1 h; outline: as §2
[56] = system: Pancreas; assay: Biodistribution in ddY mouse pancreas assessed per gram of tissue at 14.8 kBq, iv after 60 mins; details: in vivo, 1 h; outline: as §2
[57] = system: Heart; assay: Biodistribution in ddY mouse heart assessed per gram of tissue at 14.8 kBq, iv after 60 mins; details: in vivo, 1 h; outline: as §1
[58] = system: Lung; assay: Biodistribution in ddY mouse lung assessed per gram of tissue at 14.8 kBq, iv after 60 mins; details: in vivo, 1 h; outline: as §2
[59] = system: Brain; assay: Biodistribution in ddY mouse brain assessed per gram of tissue at 14.8 kBq, iv after 60 mins; details: in vivo, 1 h; outline: as §1
[60] = system: Blood; assay: Biodistribution in ddY mouse blood assessed per gram of tissue at 14.8 kBq, iv after 180 mins; details: in vivo, 3 h; outline: as §1

For CS(=O)(=O)Nc1ccc2nc(CN3CCC(Cc4ccc([125I])cc4)CC3)[nH]c2c1, the Drug uptake [1] was 10.93 % ID/g, the Drug uptake [2] was 10.51 % ID/g and the Drug uptake [3] was 6.49 % ID/g. For the same compound, the Drug uptake [4] was 3.56 % ID/g, the Drug uptake [5] was 1.6 % ID/g and the Drug uptake [6] was 3.72 % ID/g. It also gave a Drug uptake [7] of 3.62 % ID/g, a Drug uptake [8] of 0.93 % ID/g and a Drug uptake [9] of 0.47 % ID/g. The Drug uptake [10] was 17.81 % ID/g, the Drug uptake [11] was 15.23 % ID/g and the Drug uptake [12] was 7.82 % ID/g. The Drug uptake [13] was 4.04 % ID/g, the Drug uptake [14] was 2.85 % ID/g and the Drug uptake [15] was 5.39 % ID/g. It also gave a Drug uptake [16] of 6.93 % ID/g, a Drug uptake [17] of 1.61 % ID/g and a Drug uptake [18] of 0.67 % ID/g. For the same compound, the Drug uptake [19] was 0.36 % ID/g, the Drug uptake [20] was 4.74 % ID/g and the Drug uptake [21] was 4.6 % ID/g. It also gave a Drug uptake [22] of 3.26 % ID/g, a Drug uptake [23] of 0.55 % ID/g and a Drug uptake [24] of 0.42 % ID/g. For the same compound, the Drug uptake [25] was 0.9 % ID/g, the Drug uptake [26] was 0.92 % ID/g and the Drug uptake [27] was 9.07 % ID/g. It also gave a Drug uptake [28] of 3.82 % ID/g, a Drug uptake [29] of 0.32 % ID/g and a Drug uptake [30] of 0.95 % ID/g. For the same compound, the Drug uptake [31] was 19.35 % ID/g, the Drug uptake [32] was 10.99 % ID/g and the Drug uptake [33] was 1.58 % ID/g. The Drug uptake [34] was 1.28 % ID/g, the Drug uptake [35] was 3.19 % ID/g and the Drug uptake [36] was 3.09 % ID/g. It also gave a Drug uptake [37] of 5.83 % ID/g, a Drug uptake [38] of 3.52 % ID/g and a Drug uptake [39] of 0.44 % ID/g. It also gave a Drug uptake [40] of 0.53 % ID/g, a Drug uptake [41] of 16.67 % ID/g and a Drug uptake [42] of 8.79 % ID/g. It also gave a Drug uptake [43] of 3.07 % ID/g, a Drug uptake [44] of 2.24 % ID/g and a Drug uptake [45] of 2.91 % ID/g. For the same compound, the Drug uptake [46] was 3.71 % ID/g, the Drug uptake [47] was 4.29 % ID/g and the Drug uptake [48] was 1.86 % ID/g. The Drug uptake [49] was 0.5 % ID/g, the Drug uptake [50] was 0.54 % ID/g and the Drug uptake [51] was 13.74 % ID/g. The Drug uptake [52] was 8.52 % ID/g, the Drug uptake [53] was 3.79 % ID/g and the Drug uptake [54] was 2.4 % ID/g. It also gave a Drug uptake [55] of 2.78 % ID/g, a Drug uptake [56] of 4.55 % ID/g and a Drug uptake [57] of 4.35 % ID/g. It also gave a Drug uptake [58] of 1.7 % ID/g, a Drug uptake [59] of 0.52 % ID/g and a Drug uptake [60] of 0.55 % ID/g.
